Measurements as given in ChEMBL document CHEMBL4190292, “Electrophilic Triterpenoid Enones: A Comparative Thiol-Trapping and Bioactivity Study” (J Nat Prod, 2017).

Experiments:
Assay type in all cases: cell-based
[1] = Inhibition of TNF-alpha stimulated NF-kappaB (unknown origin) expressed in mouse NIH/3T3 cells after 6 hrs by luciferase reporter gene assay; details: NIH3T3, 6 h
Method in brief: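 NIH-3T3-KBF-Luc mouse fibroblasts given TNFα (20 ng/mL) with or without compounds for 6 h. Cells washed, lysed in Tris-phosphate pH 7.8 buffer, and luciferase read on the supernatant. Inhibition expressed as percent of TNFα-induced NF-κB activity (100%). Mean of at least five independent experiments.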

[2] = biological target: T1, Nuclear factor erythroid 2-related factor 2 (Homo sapiens) (UniProt Q16236); assay: Activation of Nrf2 (unknown origin) expressed in human HaCaT-ARE-luc cells after 6 hrs by luciferase reporter gene assay relative to control tertbutylhydroquinone
T1 sequence (whole entry): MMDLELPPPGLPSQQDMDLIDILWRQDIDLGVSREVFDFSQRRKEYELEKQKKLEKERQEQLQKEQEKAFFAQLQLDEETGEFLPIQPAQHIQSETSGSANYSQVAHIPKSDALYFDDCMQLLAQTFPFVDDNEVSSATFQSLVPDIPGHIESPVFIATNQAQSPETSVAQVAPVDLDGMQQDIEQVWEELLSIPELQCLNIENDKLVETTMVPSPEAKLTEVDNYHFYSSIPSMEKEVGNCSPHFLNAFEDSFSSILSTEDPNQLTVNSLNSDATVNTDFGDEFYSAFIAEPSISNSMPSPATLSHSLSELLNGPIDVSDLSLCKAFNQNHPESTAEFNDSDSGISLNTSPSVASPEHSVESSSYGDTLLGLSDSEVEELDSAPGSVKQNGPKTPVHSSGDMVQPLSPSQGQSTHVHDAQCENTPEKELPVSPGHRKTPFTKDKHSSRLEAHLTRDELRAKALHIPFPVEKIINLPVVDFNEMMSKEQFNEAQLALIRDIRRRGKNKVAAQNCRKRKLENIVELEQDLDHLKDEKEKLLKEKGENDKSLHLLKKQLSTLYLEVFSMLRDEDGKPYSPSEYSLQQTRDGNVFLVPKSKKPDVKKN

[3] = tested on: HeLa; assay: Cytotoxicity against human HeLa cells harboring pSTAT3-Luc assessed as reduction in cell viability at >5 to 10 uM
[4] = tested on: HaCaT; assay: Cytotoxicity against human HaCaT cells harboring pARE-Luc assessed as reduction in cell viability at >5 to 10 uM
[5] = biological target: Signal transducer and activator of transcription 3 (Homo sapiens, UniProt P40763); assay: Inhibition of IFN-gamma stimulated STAT3 (unknown origin) expressed in human HeLa cells after 6 hrs by luciferase reporter gene assay
Method in brief: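 HeLa-STAT3-Luc cells stimulated with γIFN (20 IU/mL) with or without compounds for 6 h. PBS-washed cells lysed 15 min at room temperature and luciferase RLU measured. Values expressed as percent inhibition of IFN-γ-induced activity (taken as 100%). Mean of at least five independent experiments.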

[6] = biological target: T2, Nuclear factor erythroid 2-related factor 2 (Homo sapiens, UniProt Q16236); assay: Activation of Nrf2 (unknown origin) expressed in human HaCaT-ARE-luc cells after 6 hrs by luciferase reporter gene assay
T2 sequence (Q16236 whole entry): T1 sequence (whole entry)
Method in brief: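 HaCaT-ARE-Luc keratinocytes in DMEM with 10% FBS, 37 °C, 5% CO2, exposed to compounds for 6 h. Cells then washed with PBS and lysed (Tris-phosphate pH 7.8, MgCl2, DTT, Triton X-100, glycerol, 15 min RT). Luciferase RLU read on the supernatant and EC50 derived. Mean of at least five independent experiments.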

Signal transducer and activator of transcription 3, sequence (P40763 whole entry): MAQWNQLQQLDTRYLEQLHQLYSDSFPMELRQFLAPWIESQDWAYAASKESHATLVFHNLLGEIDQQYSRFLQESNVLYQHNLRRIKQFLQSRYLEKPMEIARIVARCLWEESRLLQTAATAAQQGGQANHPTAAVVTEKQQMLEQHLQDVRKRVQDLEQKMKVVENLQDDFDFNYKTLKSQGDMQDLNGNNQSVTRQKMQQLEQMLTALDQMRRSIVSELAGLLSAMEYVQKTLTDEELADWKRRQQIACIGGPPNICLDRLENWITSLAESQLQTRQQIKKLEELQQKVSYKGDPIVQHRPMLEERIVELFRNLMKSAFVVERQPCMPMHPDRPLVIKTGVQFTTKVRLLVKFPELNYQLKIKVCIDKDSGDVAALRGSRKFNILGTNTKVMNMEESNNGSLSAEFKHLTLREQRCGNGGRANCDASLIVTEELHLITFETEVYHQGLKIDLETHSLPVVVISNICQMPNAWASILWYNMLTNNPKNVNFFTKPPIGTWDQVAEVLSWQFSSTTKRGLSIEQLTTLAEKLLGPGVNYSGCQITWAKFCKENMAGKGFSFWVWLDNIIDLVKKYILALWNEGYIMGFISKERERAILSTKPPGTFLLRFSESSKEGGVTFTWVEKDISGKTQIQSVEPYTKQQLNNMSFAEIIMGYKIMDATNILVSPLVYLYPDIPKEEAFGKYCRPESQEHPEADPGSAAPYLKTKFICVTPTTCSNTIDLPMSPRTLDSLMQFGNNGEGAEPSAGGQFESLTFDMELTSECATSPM

IC50 [1]	Structure (SMILES)	further results
15.3 µM	COC(=O)[C@]12CCC(C)(C)C[C@H]1C1=CC[C@@H]3[C@@]4(C)C=C(C#N)C(=O)C(C)(C)[C@@H]4CC[C@@]3(C)[C@]1(C)CC2	Ratio [2]: 1.69
> 25 µM	COC(=O)[C@]12CCC(C)(C)C[C@H]1C1=CC[C@@H]3[C@@]4(C)C=C(OC(C)=O)C(=O)C(C)(C)[C@@H]4CC[C@@]3(C)[C@]1(C)CC2	
> 25 µM	COC(=O)[C@]12CCC(C)(C)C[C@H]1C1=CC[C@@H]3[C@@]4(C)C=C(I)C(=O)C(C)(C)[C@@H]4CC[C@@]3(C)[C@]1(C)CC2	
1.2 to 2.38 µM	COC(=O)[C@]12CCC(C)(C)C[C@H]1[C@H]1C(=O)C=C3[C@@]4(C)C=C(C#N)C(=O)C(C)(C)[C@@H]4CC[C@@]3(C)[C@]1(C)CC2 [BARDOXOLONE METHYL]	Ratio [2]: 40.9
> 25 µM	COC(=O)[C@]12CCC(C)(C)C[C@H]1C1=CC[C@@H]3[C@@]4(C)C=C(c5ccccc5)C(=O)C(C)(C)[C@@H]4CC[C@@]3(C)[C@]1(C)CC2	
> 25 µM	COC(=O)[C@]12CCC(C)(C)C[C@H]1C1=CC[C@@H]3[C@@]4(C)Cc5cnoc5C(C)(C)[C@@H]4CC[C@@]3(C)[C@]1(C)CC2	
> 25 µM	COC(=O)C1=C[C@]2(C)[C@H]3CC=C4[C@@H]5CC(C)(C)CC[C@]5(C(=O)OC)CC[C@@]4(C)[C@]3(C)CC[C@H]2C(C)(C)C1=O	
> 25 µM	COC(=O)[C@]12CCC(C)(C)C[C@H]1C1=CC[C@@H]3[C@@]4(C)C=CC(=O)C(C)(C)[C@@H]4CC[C@@]3(C)[C@]1(C)CC2	
> 25 µM	COC(=O)[C@]12CCC(C)(C)C[C@H]1C1=CC[C@@H]3[C@@]4(C)CCC(=O)C(C)(C)[C@@H]4CC[C@@]3(C)[C@]1(C)CC2	
> 25 µM	COC(=O)[C@]12CCC(C)(C)C[C@H]1C1=CC[C@@H]3[C@@]4(C)C=C(c5ccc(C#N)cc5)C(=O)C(C)(C)[C@@H]4CC[C@@]3(C)[C@]1(C)CC2	
> 25 µM	COC(=O)[C@]12CCC(C)(C)C[C@H]1C1=CC[C@@H]3[C@@]4(C)C=C(Br)C(=O)C(C)(C)[C@@H]4CC[C@@]3(C)[C@]1(C)CC2	

Further lines, the compound ahead of its results:

Structure (SMILES)	IC50 [1]	further results
COC(=O)[C@]12CCC(C)(C)C[C@H]1C1=CC[C@@H]3[C@@]4(C)CC(C=O)=C(O)C(C)(C)[C@@H]4CC[C@@]3(C)[C@]1(C)CC2	> 25 µM	
COC(=O)[C@]12CCC(C)(C)C[C@H]1C1=CC[C@@H]3[C@@]4(C)C=C(C(=O)O)C(=O)C(C)(C)[C@@H]4CC[C@@]3(C)[C@]1(C)CC2	> 25 µM	Ratio [2]: 0.41
COC(=O)[C@]12CCC(C)(C)C[C@H]1C1=CC[C@@H]3[C@@]4(C)C=C(C#Cc5ccccc5)C(=O)C(C)(C)[C@@H]4CC[C@@]3(C)[C@]1(C)CC2	> 25 µM	
COC(=O)[C@]12CCC(C)(C)C[C@H]1C1=CC[C@@H]3[C@@]4(C)C=C(C=O)C(=O)C(C)(C)[C@@H]4CC[C@@]3(C)[C@]1(C)CC2	7.69 µM	Activity [3]: Toxic; Activity [4]: Toxic; IC50 [5]: Nd(Toxic); EC50 [6]: Nd(Toxic)
CCOC(=O)/C=C/C1=C[C@]2(C)[C@H]3CC=C4[C@@H]5CC(C)(C)CC[C@]5(C(=O)OC)CC[C@@]4(C)[C@]3(C)CC[C@H]2C(C)(C)C1=O	> 25 µM	
COC(=O)[C@]12CCC(C)(C)C[C@H]1C1=CC[C@@H]3[C@@]4(C)CC(C#N)=C(O)C(C)(C)[C@@H]4CC[C@@]3(C)[C@]1(C)CC2	> 25 µM	
CC1(C)CC[C@]2(C(=O)O)CC[C@]3(C)C(=CC[C@@H]4[C@@]5(C)CC[C@H](O)C(C)(C)[C@@H]5CC[C@]43C)[C@@H]2C1 [OLEANOLIC_ACID]	> 50 µM	
COC(=O)[C@]12CCC(C)(C)C[C@H]1C1=CC[C@@H]3[C@@]4(C)C=C(c5ccc(OC)cc5)C(=O)C(C)(C)[C@@H]4CC[C@@]3(C)[C@]1(C)CC2	> 25 µM	
